Measurements: publication PMC8542630 (Cell chemical biology, 2021)
Like-named read-outs stand apart in the source and are kept apart here.

Experiments:
Sc-DynGST = Sc-DynGST (Saccharomyces cerevisiae, UniProt P36022); test: Single-molecule motility assay; format: biochemical, S. cerevisiae; conditions: single-molecule
GFP-Sc-Dyn [1] = target: T1, GFP-Sc-Dyn (Saccharomyces cerevisiae, UniProt P36022); test: Microtubule gliding assay; format: biochemical, S. cerevisiae; conditions: 25 μM compound
T1 sequence (P36022 1219-4092): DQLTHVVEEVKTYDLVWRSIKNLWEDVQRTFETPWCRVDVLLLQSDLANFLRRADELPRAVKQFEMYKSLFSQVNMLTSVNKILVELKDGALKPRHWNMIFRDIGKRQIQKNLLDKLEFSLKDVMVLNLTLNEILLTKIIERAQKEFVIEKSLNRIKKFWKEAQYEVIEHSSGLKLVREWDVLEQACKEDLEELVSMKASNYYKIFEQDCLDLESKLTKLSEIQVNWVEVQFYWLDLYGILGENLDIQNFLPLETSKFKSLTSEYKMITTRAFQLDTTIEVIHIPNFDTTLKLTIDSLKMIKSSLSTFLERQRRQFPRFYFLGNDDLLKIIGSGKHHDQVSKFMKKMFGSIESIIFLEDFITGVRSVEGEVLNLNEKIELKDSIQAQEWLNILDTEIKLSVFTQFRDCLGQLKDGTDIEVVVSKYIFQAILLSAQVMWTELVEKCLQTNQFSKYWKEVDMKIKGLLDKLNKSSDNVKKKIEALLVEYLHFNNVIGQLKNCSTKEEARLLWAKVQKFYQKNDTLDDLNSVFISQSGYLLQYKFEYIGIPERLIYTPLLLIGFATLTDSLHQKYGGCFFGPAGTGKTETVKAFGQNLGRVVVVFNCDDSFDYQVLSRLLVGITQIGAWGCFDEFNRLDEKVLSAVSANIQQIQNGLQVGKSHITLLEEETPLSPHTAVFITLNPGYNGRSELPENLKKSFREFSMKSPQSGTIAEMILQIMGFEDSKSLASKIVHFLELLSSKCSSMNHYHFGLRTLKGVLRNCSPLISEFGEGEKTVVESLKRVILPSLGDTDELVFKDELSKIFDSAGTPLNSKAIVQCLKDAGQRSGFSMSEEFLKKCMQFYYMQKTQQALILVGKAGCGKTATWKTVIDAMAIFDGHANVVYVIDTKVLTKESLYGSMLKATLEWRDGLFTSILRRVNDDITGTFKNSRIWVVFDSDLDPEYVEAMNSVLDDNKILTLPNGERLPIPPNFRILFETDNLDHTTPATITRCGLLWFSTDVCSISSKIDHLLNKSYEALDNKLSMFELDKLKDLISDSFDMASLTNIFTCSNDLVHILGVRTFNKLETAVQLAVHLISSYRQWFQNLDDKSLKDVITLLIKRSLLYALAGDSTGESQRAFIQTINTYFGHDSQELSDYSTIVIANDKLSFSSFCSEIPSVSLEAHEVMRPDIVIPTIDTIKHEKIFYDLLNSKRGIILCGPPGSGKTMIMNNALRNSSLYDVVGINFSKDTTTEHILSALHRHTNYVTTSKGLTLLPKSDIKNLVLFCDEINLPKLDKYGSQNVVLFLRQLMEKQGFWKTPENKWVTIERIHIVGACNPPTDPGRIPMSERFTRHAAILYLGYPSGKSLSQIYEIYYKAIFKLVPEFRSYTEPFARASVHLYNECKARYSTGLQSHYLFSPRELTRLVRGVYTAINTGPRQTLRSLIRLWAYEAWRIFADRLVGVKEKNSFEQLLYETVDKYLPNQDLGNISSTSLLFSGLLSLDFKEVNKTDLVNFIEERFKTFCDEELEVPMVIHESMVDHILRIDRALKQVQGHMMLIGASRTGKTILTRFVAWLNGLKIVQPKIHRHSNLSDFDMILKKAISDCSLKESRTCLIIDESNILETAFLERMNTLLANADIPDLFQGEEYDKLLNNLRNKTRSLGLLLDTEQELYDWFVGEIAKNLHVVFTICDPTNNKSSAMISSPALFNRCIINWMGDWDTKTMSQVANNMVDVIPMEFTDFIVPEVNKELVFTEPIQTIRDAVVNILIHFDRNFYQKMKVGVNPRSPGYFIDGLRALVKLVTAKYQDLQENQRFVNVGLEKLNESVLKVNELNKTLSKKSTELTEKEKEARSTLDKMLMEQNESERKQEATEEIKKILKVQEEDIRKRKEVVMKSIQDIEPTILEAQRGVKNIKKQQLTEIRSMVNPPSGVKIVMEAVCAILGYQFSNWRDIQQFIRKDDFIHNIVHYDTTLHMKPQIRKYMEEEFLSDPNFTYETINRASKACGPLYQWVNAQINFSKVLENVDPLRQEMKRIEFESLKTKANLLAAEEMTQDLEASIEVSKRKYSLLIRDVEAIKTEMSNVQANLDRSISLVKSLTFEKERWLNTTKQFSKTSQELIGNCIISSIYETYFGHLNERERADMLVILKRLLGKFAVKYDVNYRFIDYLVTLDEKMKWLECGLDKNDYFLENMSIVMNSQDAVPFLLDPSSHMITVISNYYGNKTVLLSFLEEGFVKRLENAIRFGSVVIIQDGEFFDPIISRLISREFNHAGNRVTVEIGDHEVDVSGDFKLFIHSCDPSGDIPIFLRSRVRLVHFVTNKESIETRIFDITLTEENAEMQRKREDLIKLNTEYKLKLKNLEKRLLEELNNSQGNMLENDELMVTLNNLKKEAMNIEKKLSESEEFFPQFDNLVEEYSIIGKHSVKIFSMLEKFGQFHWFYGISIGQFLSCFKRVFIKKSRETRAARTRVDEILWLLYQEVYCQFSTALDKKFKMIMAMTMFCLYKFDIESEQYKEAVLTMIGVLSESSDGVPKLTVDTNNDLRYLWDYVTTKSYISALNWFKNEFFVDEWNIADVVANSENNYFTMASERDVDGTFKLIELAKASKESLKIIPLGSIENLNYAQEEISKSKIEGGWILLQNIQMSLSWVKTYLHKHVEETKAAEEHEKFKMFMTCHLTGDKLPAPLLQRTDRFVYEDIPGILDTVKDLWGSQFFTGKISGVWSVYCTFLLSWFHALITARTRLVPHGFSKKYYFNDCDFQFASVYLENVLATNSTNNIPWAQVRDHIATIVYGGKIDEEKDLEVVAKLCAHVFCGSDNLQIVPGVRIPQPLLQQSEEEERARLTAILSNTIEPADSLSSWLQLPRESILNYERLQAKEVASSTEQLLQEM

Hs-dynein 1 [2] = target: T2, Hs-dynein 1 (Homo sapiens, UniProt Q14204); test: Radioactive ATPase assay, basal ATPase activity of Hs-dynein 1; format: biochemical; conditions: for Inhibition of Hs-dynein 1 basal ATPase activity (in words): compounds tested at 20 μM, 1 mM MgATP, no microtubules, n=2
Procedure, shortened: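 Hs-dynein 1 motor construct (N-terminal His6, aa 1320–4646) at 30 nM, without microtubules. Radioactive ATPase reaction ran for 45 min with test compound. Percent inhibition was obtained by normalising the ATPase rate with compound to DMSO control.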

Sc-Dyn-lyso [3] = target: T3, Sc-Dyn-lyso (Saccharomyces cerevisiae, UniProt P36022); test: Microscale thermophoresis; format: binding, S. cerevisiae; conditions: n=2, negative control
T3 sequence (P36022 1758-2992 limits assumed): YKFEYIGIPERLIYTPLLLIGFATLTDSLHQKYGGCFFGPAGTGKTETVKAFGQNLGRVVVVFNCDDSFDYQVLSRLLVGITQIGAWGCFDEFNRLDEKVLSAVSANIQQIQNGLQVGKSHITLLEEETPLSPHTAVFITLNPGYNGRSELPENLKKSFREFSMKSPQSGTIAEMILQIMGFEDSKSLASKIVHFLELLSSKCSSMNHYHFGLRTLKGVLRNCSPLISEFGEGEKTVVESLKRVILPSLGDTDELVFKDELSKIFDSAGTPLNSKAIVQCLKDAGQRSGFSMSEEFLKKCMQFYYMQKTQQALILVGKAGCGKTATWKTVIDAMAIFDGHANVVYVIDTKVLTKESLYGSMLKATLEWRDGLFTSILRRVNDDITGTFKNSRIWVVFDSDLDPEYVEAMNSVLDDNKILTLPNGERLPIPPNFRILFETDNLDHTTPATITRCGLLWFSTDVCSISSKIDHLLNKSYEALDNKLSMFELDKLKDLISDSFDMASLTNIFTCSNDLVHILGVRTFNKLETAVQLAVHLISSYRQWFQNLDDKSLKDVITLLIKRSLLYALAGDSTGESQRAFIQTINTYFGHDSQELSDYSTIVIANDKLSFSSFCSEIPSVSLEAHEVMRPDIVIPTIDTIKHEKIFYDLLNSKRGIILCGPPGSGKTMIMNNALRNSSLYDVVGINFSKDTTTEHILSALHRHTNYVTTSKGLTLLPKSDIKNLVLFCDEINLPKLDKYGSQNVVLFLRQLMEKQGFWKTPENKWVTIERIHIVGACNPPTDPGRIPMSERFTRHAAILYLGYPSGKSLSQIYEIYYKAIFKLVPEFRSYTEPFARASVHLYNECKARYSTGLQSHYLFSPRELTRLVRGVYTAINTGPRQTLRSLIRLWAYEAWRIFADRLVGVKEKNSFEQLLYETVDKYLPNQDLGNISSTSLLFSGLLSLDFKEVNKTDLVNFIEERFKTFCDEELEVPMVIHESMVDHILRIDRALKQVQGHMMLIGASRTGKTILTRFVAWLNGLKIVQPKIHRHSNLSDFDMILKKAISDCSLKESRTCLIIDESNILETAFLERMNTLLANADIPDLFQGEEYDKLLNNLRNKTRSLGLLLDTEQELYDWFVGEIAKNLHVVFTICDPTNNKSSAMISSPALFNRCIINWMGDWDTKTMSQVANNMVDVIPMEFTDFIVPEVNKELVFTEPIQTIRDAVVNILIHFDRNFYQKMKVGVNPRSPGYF
T3 sequence (P36022 3301-4092 limits assumed): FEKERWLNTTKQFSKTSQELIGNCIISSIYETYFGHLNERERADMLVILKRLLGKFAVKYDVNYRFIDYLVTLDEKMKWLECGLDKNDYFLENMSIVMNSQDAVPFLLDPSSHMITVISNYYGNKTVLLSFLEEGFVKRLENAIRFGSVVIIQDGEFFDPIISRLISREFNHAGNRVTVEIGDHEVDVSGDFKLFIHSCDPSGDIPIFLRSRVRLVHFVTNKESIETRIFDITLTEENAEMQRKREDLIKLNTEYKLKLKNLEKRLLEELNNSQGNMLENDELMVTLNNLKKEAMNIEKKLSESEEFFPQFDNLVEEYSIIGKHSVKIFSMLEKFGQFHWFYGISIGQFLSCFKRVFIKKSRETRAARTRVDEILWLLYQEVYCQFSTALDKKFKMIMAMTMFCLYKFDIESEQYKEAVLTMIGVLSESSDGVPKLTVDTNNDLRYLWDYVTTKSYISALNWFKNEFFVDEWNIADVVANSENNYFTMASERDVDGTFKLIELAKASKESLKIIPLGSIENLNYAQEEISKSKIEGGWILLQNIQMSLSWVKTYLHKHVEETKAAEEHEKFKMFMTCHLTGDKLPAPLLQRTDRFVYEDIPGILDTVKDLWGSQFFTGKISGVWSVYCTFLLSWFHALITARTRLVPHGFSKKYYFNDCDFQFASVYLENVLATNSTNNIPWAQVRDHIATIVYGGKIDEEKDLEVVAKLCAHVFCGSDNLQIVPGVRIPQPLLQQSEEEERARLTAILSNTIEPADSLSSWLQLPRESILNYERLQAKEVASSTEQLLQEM

GFP-Sc-Dyn [4] = target: T1, GFP-Sc-Dyn; test: Microscale thermophoresis; format: binding, S. cerevisiae
Hs-dynein 1 [5] = target: T2, Hs-dynein 1; conditions: ref Steinman et al., 2017; cited from earlier work
[6] = target: GFP-Sc-Dyn V2391S/M2732S (AAA3_V-S/AAA4_M-S) (Saccharomyces cerevisiae, UniProt P36022, M2732S/V2391S); test: Microscale thermophoresis; format: binding; conditions: read-out: EC50, AMPPNP binding to AAA3_V-S/AAA4_M-S (MST); mean ± 95% CI, n=3
Sequence of GFP-Sc-Dyn V2391S/M2732S (AAA3_V-S/AAA4_M-S) (P36022 1219-4092 V2391S/M2732S): as the sequence (P36022 1219-4092) above, with V1173S, M1514S counted along it

Hs-dynein 1 [7] = target: T2, Hs-dynein 1; test: Radioactive ATPase assay, microtubule-stimulated ATPase activity of Hs-dynein 1; format: biochemical
Procedure, shortened: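 Radioactive ATPase assay with Hs-dynein 1 (His6, aa 1320–4646; 30 nM) in the presence of microtubules. Reaction time was 45 min, and rates with test compound were normalised to DMSO control.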

Xl-katanin = Xl-katanin (Xenopus laevis, UniProt Q9PUL2); test: NADH-coupled steady-state ATPase assay, Xl-katanin; format: biochemical, X. laevis; conditions: 20 μM, 1 mM MgATP
Sequence of Xl-katanin (Q9PUL2 whole entry): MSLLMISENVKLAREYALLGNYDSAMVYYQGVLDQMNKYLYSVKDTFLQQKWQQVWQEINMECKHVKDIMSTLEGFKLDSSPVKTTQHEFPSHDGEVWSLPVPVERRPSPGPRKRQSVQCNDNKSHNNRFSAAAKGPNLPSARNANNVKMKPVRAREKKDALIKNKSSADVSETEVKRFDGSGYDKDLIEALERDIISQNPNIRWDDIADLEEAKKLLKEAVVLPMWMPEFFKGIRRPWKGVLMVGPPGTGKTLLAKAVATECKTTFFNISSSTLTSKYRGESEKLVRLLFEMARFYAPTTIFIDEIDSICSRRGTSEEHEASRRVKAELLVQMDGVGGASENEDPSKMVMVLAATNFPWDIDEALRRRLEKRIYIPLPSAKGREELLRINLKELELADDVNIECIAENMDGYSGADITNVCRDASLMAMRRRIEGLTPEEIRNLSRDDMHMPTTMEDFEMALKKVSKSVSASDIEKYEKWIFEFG
Procedure, shortened: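 Recombinant Xl-katanin (50 nM; E. coli, MBP-trap, MonoQ and gel filtration) in 25 mM K-HEPES pH 7.5, 70 mM KCl, 20 mM (NH4)2SO4, 5 mM MgCl2, 2.5 mM DTT, 0.01% Triton X-100 plus NADH-coupled regeneration mix. After 10 min RT preincubation with test compound, MgATP started the reaction. The fluorescence decrease rate (340/440 nm) was converted to ATPase rate using an ADP standard curve.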

Sc-Dyn-lyso [8] = target: Sc-Dyn-lyso (Saccharomyces cerevisiae, UniProt P36022); test: NADH-coupled steady-state ATPase assay, Sc-Dyn-lyso; format: biochemical, S. cerevisiae
Procedure, shortened: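 Ten-dose DMSO serial dilution of test compound (stock top 4 mM) was preincubated 10 min at RT. MgATP (10 mM stock) started the reaction, and NADH fluorescence slopes were converted via an ADP standard curve.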

Mm-VCP/p97 = Mm-VCP/p97 (Mus musculus, UniProt Q01853); test: NADH-coupled steady-state ATPase assay, Mm-VCP/p97; format: biochemical, M. musculus; conditions: 20 μM, 1 mM MgATP
Sequence of Mm-VCP/p97 (Q01853 whole entry): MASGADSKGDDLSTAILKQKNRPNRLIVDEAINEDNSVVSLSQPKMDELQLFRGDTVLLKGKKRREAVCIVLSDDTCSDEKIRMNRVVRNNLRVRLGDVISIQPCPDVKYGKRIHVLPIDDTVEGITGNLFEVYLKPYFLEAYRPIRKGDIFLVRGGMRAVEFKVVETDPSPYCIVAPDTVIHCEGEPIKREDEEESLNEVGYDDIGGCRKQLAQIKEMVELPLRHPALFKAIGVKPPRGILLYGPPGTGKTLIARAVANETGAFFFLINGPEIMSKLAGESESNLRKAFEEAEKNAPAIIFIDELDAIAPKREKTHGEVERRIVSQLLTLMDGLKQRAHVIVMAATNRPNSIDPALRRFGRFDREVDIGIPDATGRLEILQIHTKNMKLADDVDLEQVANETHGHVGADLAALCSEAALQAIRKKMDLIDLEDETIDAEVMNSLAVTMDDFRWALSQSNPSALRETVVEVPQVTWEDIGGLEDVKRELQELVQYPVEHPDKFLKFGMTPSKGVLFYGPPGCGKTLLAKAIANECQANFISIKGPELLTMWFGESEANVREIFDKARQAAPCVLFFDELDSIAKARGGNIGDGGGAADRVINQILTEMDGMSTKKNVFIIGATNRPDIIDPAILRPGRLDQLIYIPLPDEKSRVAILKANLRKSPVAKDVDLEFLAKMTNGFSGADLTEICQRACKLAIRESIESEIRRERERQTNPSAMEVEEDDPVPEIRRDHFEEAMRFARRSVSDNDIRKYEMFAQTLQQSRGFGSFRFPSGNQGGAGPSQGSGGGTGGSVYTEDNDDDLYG

GFP-Sc-Dyn [9] = target: T1, GFP-Sc-Dyn; test: NADH-coupled steady-state ATPase assay, GFP-Sc-Dyn basal ATPase; format: biochemical, S. cerevisiae
Dm-spastin = Dm-spastin (Drosophila melanogaster, UniProt Q8I0P1, DEL311-372); test: NADH-coupled steady-state ATPase assay, Dm-spastin; format: biochemical, D. melanogaster; conditions: 20 μM, 1 mM MgATP
Hs-FIGL1 = target: T4, Hs-FIGL1 (Homo sapiens, UniProt Q6PIW4); test: NADH-coupled steady-state ATPase assay, Hs-FIGL1; format: biochemical, H. sapiens; conditions: read-out: Inhibition of ATPase activity, Hs-FIGL1
T4 sequence (Q6PIW4 288-674): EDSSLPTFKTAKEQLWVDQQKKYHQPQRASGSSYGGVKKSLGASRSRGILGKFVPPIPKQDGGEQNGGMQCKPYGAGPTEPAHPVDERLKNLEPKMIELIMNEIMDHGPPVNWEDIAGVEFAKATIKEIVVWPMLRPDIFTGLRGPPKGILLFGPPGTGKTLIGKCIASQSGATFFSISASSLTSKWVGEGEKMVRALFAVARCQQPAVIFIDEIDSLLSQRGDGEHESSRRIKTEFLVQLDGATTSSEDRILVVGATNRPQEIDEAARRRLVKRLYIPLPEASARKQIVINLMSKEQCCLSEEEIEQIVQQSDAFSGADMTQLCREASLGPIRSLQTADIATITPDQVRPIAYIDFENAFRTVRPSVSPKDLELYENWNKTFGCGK
Procedure, shortened: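 Recombinant Hs-FIGL1 (50 nM; E. coli-expressed) in 25 mM Na-MES pH 6.5, 70 mM KOAc, 20 mM (NH4)2SO4, 5 mM Mg(OAc)2, 1 mM TCEP, 0.01% Triton X-100, with NADH/PEP/pyruvate kinase/lactate dehydrogenase coupling system. Protein preincubated 10 min at RT with test compound, then MgATP added. NADH fluorescence (ex 340, em 440 nm) slope converted to ATPase rate with an ADP standard curve.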

Hs-dynein 1 [10] = target: T2, Hs-dynein 1; conditions: read-out: IC50, inhibition of Hs-dynein 1; ref Steinman et al., 2017; cited from earlier work

Sequence of Sc-DynGST (P36022 1219-4092 limits assumed): as the sequence (P36022 1219-4092) above

Q: With COc1c[nH]c2c(C#N)c(C3(c4ccc(Cl)cc4)CC3)nn2c1=O [compound 6, 2-[1-(4-chlorophenyl)cyclopropyl]-6-methoxy-7-oxo-4H-pyrazolo[1,5-a]pyrimidine-3-carbonitrile] as the molecule, how does the “Effect on landing rate (in words)” value (Sc-DynGST) read?
A: The value was “not sensitive”.

Q: What about the “Effect on dynein processivity (run length) (in words)” value (Sc-DynGST; 0-50 μM compound) of the same molecule?
A: The value was “not sensitive”.

Q: What about the “Effect on dynein velocity (in words)” value (Sc-DynGST; 0-50 μM compound) of the same molecule?
A: Its value is “not sensitive”.

Q: What about the “Effect on microtubule gliding (in words)” value (GFP-Sc-Dyn [1]) of the same molecule?
A: The value was “comparable to DMSO”.

Q: And the “Microtubule gliding velocity, 30 minutes after treatment” value (GFP-Sc-Dyn [1]; 1% DMSO, 1 mM Mg-ATP, mean ± SD)?
A: Its value is 66 ± 21.

Q: And the “Inhibition of Hs-dynein 1 basal ATPase activity (in words)” value (Hs-dynein 1 [2])?
A: Its value is “does not inhibit”.

Q: And the “Binding to Sc-Dyn-lyso (MST, in words)” value (Sc-Dyn-lyso [3])?
A: Its value is “did not bind”.

Q: What about the “Binding to GFP-Sc-Dyn (MST, in words)” value (GFP-Sc-Dyn [4]; control compound) of the same molecule?
A: Its value is “could not detect binding”.

Q: Which “Inhibition of dynein's basal ATPase activity (in words)” value (Hs-dynein 1 [5]) does the source give for N#CC(=C(O)c1ccc(Cl)cc1Cl)c1nc2cc(Cl)ccc2c(=O)[nH]1 [compound 1, ciliobrevin D] here?
A: Its value is “does not”.

Q: With Nc1ncnc2c1ncn2[C@@H]1O[C@H](COP(=O)(O)OP(=O)(O)NP(=O)(O)O)[C@@H](O)[C@H]1O [AMPPNP, adenylyl imidodiphosphate, reference compound] as the molecule, how does the EC50 [6] read?
A: The EC50 was 180 ± 78 µM.

Q: And the EC50 (GFP-Sc-Dyn [4]; read-out: EC50, AMPPNP binding to GFP-Sc-Dyn (MST), mean ± 95% CI, n=3, 60% MST power)?
A: The EC50 was 25 ± 20 µM.

Q: For N#Cc1c(C2(c3ccc(Cl)cc3)CC2)nn2c(=O)c(Oc3ccc(Cl)cc3)c[nH]c12 [compound 17, 6-(4-chlorophenoxy)-2-(1-(4-chlorophenyl)cyclopropyl)-7-oxo-4,7-dihydropyrazolo[1,5-a]pyrimidine-3-carbonitrile], which “Inhibition of Hs-dynein 1 basal ATPase activity (in words)” value (Hs-dynein 1 [2]) is on record?
A: Its value is “less active”.

Q: For COc1cccc(Oc2c[nH]c3c(C#N)c(C4(c5ccc(Cl)cc5)CC4)nn3c2=O)c1 [compound 16, 2-[1-(4-chlorophenyl)cyclopropyl]-6-(3-methoxyphenoxy)-7-oxo-4H-pyrazolo[1,5-a]pyrimidine-3-carbonitrile], which “Inhibition of Hs-dynein 1 basal ATPase activity (in words)” value (Hs-dynein 1 [2]) is on record?
A: The value was “less active”.

Q: For N#Cc1c(C2(c3ccc(Cl)cc3)CC2)nn2c(=O)c(Oc3cccc(Cl)c3)c[nH]c12 [compound 19, 6-(3-chlorophenoxy)-2-[1-(4-chlorophenyl)cyclopropyl]-7-oxo-4H-pyrazolo[1,5-a]pyrimidine-3-carbonitrile], which IC50 (Hs-dynein 1 [7]) is on record?
A: Its IC50 is about 30 µM.

Q: What about the “Reduction of ATPase activity, Xl-katanin” value (Xl-katanin) of the same molecule?
A: Its value is under 25%.

Q: What about the IC50 (Sc-Dyn-lyso [8]) of the same molecule?
A: The IC50 was 14 ± 4.9 µM.

Q: And the IC50 (Hs-dynein 1 [2])?
A: The IC50 was 17 ± 2.3 µM.

Q: And the “Inhibition of Hs-dynein 1 basal ATPase activity (in words)” value (Hs-dynein 1 [2])?
A: Its value is “most active”.

Q: And the “Reduction of ATPase activity, Mm-VCP” value (Mm-VCP/p97)?
A: Its value is under 25%.

Q: What about the IC50 (GFP-Sc-Dyn [9]) of the same molecule?
A: Its IC50 is 10 ± 1.2 µM.

Q: And the “Reduction of ATPase activity, Dm-spastin” value (Dm-spastin)?
A: Its value is under 25%.

Q: And the inhibition at 20 µM (Hs-FIGL1)?
A: Its inhibition at 20 µM is about 85%.

Q: For N#Cc1c(C2(c3ccc(Cl)cc3)CC2)nn2c1[nH]c(=O)c1cc(I)ccc12 [compound 2, dynapyrazole-A], which IC50 (Hs-dynein 1 [10]) is on record?
A: The IC50 was about 10 µM.

Q: For N#Cc1c(C2(c3ccc(Cl)cc3)CC2)nn2c(=O)c(Oc3ccccc3Cl)c[nH]c12 [compound 13, 6-(2-chlorophenoxy)-2-[1-(4-chlorophenyl)cyclopropyl]-7-oxo-4H-pyrazolo[1,5-a]pyrimidine-3-carbonitrile], which “Inhibition of Hs-dynein 1 basal ATPase activity (in words)” value (Hs-dynein 1 [2]) is on record?
A: The value was “less active”.
